Activity calls are given as the source filed them. The calls are words filed in the database; no cut-off is given here.

The target of test [1] is T1, 5-hydroxytryptamine receptor 1A (Rattus norvegicus) (UniProt P19327).
T1 sequence (whole entry): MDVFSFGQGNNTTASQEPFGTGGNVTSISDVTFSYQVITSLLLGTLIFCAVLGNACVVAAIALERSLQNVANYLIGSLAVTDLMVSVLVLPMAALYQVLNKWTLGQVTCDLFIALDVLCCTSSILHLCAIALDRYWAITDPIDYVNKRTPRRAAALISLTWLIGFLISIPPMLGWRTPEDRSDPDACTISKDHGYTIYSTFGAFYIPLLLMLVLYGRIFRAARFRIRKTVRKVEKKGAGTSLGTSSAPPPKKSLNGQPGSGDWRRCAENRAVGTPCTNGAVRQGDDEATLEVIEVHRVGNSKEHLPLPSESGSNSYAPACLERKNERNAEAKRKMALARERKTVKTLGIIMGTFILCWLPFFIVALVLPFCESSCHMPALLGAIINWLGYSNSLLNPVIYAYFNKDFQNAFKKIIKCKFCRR
Kind of test: Antagonist activity at 5HT1A receptor in rat brain hippocampal membranes assessed as inhibition of [3H]-8-OH-DPAT binding to receptor after 15 mins by competition assay in absence of GTP. In kind it is cell membranes. The gist of the method: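 Hippocampal membranes, 40 µg protein, incubated with 1 nM [3H]-8-OH-DPAT at 37 °C for 15 min under yellow light. Buffer was 50 mM Tris-HCl pH 7.4 with 1 mM CaCl2, 1 mM MnCl2 and pargyline. Non-specific binding was defined with 5-HT. Filters were soaked in 0.5% polyethyleneimine. IC50 came from nonlinear regression fitted with one or two sites. Ki by Cheng-Prusoff, using Kd from saturation experiments.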

In test [2] the target is T1, 5-hydroxytryptamine receptor 1A (Rattus norvegicus). Kind of test: Antagonist activity at 5HT1A receptor in rat brain hippocampal membranes assessed as inhibition of [3H]-8-OH-DPAT binding to receptor after 15 mins by competition assay in presence of GTP. In kind it is cell membranes.
The test system of test [3] is Mus musculus. The test is described as follows: Antipsychotic activity in CF1 mouse assessed as prevention of ketamine-induced hyperlocomotion at 1 mg/kg, po administered 30 mins prior ketamine challenge measured for 20 mins post challenge. In kind it is functional, organism-based. On the set-up: dose 1 mg/kg. In outline: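 Male CF1 mice, dosed orally (10 ml/kg, fasted 2 h) and placed at the centre of the apparatus in a dimly lit room. Ketamine 10 mg/kg was given s.c. 30 min later. A blinded observer counted square crossings over 20 min. n = 7-8. One-way ANOVA with Student-Newman-Keuls post hoc test.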

In test [4] the test system is Mus musculus. Kind of test: Antipsychotic activity in CF1 mouse assessed as prevention of apomorphine-induced climbing behaviour at 15 mg/kg, po administered 30 mins prior apomorphine challenge measured 5 to 30 mins post challenge. Also noted: dose 15 mg/kg. In kind it is functional, organism-based. The gist of the method:
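Male CF1 mice (25-35 g), given the drug orally (10 ml/kg, fasted 2 h) and then kept in metal-bar cages for 30 min. Apomorphine 4 mg/kg was then given s.c. Climbing was scored 0-4 for 1 min at 5, 10, 15, 20, 25 and 30 min, and the scores were summed per animal as a climbing index. n = 8-9. One-way ANOVA with Student-Newman-Keuls post hoc test.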

Test [5] concerns the target 5-hydroxytryptamine receptor 2A (Rattus norvegicus) (UniProt P14842). Kind of test: Antagonist activity at 5HT2A receptor in rat brain cortical membranes assessed as inhibition of [3H]-ketanserin binding to receptor after 15 mins by competition assay in absence of GTP. It counts as cell membranes. In outline: (§1)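 Rat cortical membranes, 150 µg protein, with 1 nM [3H]-ketanserin and 100 nM prazosin in 50 mM Tris-HCl pH 7.4, 37 °C, 15 min. Non-specific binding was defined with ketanserin. For the GTP shift, paired competition curves were run without and with guanylyl nucleotide (0.1 mM Gpp(NH)p or 1 mM GTP).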

Test [6] has the same target. The test is described as follows: Antagonist activity at 5HT2A receptor in rat brain cortical membranes assessed as inhibition of [3H]-ketanserin binding to receptor after 15 mins by competition assay in presence of GTP. It counts as cell membranes. The gist of the method:
as §1

In test [7] the test system is Mus musculus. Kind of test: Antipsychotic activity in CF1 mouse assessed as prevention of ketamine-induced hyperlocomotion at 0.01 mg/kg, po administered 30 mins prior ketamine challenge measured for 20 mins post challenge. On the set-up: dose 0.01 mg/kg. In kind it is functional, organism-based. In outline: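 Mice were pretreated (reference drug orally after 2 h fast; test compound i.p.) and placed in the arena centre. Ketamine 10 mg/kg s.c. was given 30 min later. A blinded observer counted total square crossings over 20 min in a dimly lit room. n = 7–8. Analysed by one-way ANOVA with Newman-Keuls post hoc test.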

Test [8] deals with Mus musculus. The test is described as follows: Antipsychotic activity in CF1 mouse assessed as prevention of apomorphine-induced climbing behaviour at 0.5 mg/kg, po administered 30 mins prior apomorphine challenge measured 5 to 30 mins post challenge. In kind it is functional, organism-based. On the set-up: dose 0.5 mg/kg. The gist of the method: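 Reference drug given orally to mice fasted 2 h. Apomorphine 4 mg/kg s.c. was given 30 min later. Climbing was scored 0–4 at 5-min intervals up to 30 min and summed as the climbing index. n = 8–9. Analysed by one-way ANOVA with Newman-Keuls post hoc test.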

Sequence of 5-hydroxytryptamine receptor 2A (Rattus norvegicus) (P14842 whole entry): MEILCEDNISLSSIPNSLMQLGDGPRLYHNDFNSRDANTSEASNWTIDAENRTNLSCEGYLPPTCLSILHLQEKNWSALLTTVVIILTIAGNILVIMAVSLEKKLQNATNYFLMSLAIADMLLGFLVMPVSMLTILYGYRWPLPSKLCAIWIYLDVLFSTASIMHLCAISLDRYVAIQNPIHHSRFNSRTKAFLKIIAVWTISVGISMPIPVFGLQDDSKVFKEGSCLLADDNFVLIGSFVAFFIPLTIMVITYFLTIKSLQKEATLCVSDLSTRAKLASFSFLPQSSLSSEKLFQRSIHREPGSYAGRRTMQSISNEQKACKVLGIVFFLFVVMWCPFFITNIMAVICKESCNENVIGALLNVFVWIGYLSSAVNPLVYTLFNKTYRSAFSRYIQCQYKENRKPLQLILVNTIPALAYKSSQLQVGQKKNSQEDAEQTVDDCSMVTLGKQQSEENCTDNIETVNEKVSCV

Regarding `COc1ccccc1N1CCN(CCN(C(=O)c2ccc(F)cc2)c2ccccn2)CC1`, the inhibition entry in test [1] and in test [2] was “Active” each time.

Consider `CN1CCN(C2=Nc3cc(Cl)ccc3Nc3ccccc32)CC1`, for which the result in test [3] and in test [4] was Active.

In the case of `O=C(c1ccc(F)cc1)C1CCN(CCn2c(=O)[nH]c3ccccc3c2=O)CC1`, the inhibition entry in test [5] and in test [6] was “Active” in each case.

As for `O=C(CCCN1CCC(O)(c2ccc(Cl)cc2)CC1)c1ccc(F)cc1`, the outcome in test [7] was inactive. Moreover, in test [8], the result was Active.

The record behind these values is ChEMBL document CHEMBL2412990, “Synthesis and pharmacological evaluation of new N-phenylpiperazine derivatives designed as homologues of the antipsychotic lead compound LASSBio-579” (Eur J Med Chem, 2013).
